Experimental data from ChEMBL document CHEMBL1268915, “Optimization of a series of dipeptides with a P3 threonine residue as non-covalent inhibitors of the chymotrypsin-like activity of the human 20S proteasome” (Bioorg Med Chem Lett, 2010).
Each block holds one compound with its values, some of them ahead of it. The source made the active and inactive calls. The calls are words filed in the database; no cut-off is given here. Residues, ends and D or L forms follow the SMILES beside them. *: point of attachment. NHBn = c1ccc(CN*)cc1; Bn = c1ccc(C*)cc1

Columns and labels:
[1] = Inhibition of chymotrypsin-like activity of human 20s proteasome beta5 subunit in human erythrocyte assessed as hydrolysis of Ac-WLA-AMC fluorogenic substrate
[2] = Inhibition of chymotrypsin-like activity of human 20s proteasome beta-1 subunit in human erythrocyte assessed as hydrolysis of Ac-WLA-AMC fluorogenic substrate
[3] = Inhibition of chymotrypsin-like activity of human 20s proteasome beta2 subunit in human erythrocyte assessed as hydrolysis of Ac-WLA-AMC fluorogenic substrate
[4] = target: Cathepsin B (Homo sapiens) (UniProt P07858); experiment: Inhibition of human cathepsin B at 100uM
[5] = target: Procathepsin L (Homo sapiens) (UniProt P07711); experiment: Inhibition of human cathepsin L at 100uM
Procathepsin L (Homo sapiens), sequence (P07711 114-333 limits assumed): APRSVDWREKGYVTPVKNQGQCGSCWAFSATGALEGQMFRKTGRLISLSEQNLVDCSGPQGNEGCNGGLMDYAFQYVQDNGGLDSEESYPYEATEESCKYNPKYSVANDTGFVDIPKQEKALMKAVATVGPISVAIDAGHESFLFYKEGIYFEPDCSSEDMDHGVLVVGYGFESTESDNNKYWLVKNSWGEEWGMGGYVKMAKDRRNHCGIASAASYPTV

[6] = target: T1, Coagulation factor XII (Homo sapiens) (UniProt P00748); experiment: Inhibition of human coagulation factor beta 12a at 100 uM
T1 sequence (whole entry): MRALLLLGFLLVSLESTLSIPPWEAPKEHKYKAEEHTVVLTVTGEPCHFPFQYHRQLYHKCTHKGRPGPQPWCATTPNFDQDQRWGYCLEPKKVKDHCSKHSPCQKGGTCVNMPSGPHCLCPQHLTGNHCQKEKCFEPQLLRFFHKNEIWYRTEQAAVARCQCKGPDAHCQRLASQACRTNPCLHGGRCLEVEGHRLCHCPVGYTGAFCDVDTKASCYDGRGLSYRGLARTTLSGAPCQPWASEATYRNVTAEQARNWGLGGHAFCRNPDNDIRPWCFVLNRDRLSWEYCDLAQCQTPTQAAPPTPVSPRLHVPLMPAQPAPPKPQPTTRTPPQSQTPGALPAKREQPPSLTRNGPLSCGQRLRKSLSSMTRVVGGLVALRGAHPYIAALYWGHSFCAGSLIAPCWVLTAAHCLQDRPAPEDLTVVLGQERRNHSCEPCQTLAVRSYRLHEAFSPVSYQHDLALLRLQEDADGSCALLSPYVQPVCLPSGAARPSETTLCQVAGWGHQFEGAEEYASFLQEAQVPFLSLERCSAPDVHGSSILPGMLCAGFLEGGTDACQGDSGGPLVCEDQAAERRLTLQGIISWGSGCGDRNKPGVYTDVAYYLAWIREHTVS

Homo sapiens [7] = species on record: Homo sapiens; experiment: Inhibition of human chymotrypsin at 100 uM
Homo sapiens [8] = species on record: Homo sapiens; experiment: Inhibition of human elastase at 100 uM
[9] = target: Plasminogen (Homo sapiens) (UniProt P00747); experiment: Inhibition of human plasmin at 100 uM
Plasminogen (Homo sapiens), sequence (P00747 97-580 limits assumed): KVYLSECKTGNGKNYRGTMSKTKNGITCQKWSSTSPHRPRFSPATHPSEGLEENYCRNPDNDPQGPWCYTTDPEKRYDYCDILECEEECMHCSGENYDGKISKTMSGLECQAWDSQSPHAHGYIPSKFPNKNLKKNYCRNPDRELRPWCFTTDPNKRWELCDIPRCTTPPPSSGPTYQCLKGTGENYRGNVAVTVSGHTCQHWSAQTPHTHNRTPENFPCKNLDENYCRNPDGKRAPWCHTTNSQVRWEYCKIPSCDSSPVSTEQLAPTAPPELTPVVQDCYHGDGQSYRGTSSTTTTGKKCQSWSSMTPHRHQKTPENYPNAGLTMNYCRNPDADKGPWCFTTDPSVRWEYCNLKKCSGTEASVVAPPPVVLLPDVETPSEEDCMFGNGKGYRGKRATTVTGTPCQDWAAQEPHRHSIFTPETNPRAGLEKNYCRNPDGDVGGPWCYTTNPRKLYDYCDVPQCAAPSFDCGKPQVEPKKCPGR
Plasminogen (Homo sapiens), sequence (P00747 581-810 limits assumed): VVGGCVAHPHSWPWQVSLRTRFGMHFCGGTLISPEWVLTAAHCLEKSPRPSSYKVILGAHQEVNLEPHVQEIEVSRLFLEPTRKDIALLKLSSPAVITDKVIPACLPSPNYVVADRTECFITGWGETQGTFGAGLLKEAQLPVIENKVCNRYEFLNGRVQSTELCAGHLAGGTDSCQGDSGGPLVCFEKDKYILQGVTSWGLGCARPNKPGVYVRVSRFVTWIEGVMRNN

[10] = target: Prothrombin (Homo sapiens) (UniProt P00734); experiment: Inhibition of human thrombin at 100 uM
[11] = target: Tissue-type plasminogen activator (Homo sapiens) (UniProt P00750); experiment: Inhibition of tissue plasminogen activator at 100 uM
Tissue-type plasminogen activator (Homo sapiens), sequence (P00750 36-562 limits assumed): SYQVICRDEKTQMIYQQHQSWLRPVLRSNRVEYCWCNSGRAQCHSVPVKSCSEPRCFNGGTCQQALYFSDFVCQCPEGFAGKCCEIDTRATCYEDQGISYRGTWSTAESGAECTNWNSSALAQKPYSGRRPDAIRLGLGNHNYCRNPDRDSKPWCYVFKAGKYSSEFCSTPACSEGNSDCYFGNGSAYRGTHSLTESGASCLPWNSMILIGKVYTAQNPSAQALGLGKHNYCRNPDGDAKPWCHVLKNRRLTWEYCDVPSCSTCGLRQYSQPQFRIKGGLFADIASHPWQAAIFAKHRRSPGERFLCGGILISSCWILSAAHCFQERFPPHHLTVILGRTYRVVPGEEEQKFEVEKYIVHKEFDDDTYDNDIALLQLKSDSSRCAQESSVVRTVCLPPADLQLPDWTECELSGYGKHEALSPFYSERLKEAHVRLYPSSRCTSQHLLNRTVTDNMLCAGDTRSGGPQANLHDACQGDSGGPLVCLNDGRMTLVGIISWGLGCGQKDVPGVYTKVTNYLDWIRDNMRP

Trypsin (Homo sapiens) = Trypsin (Homo sapiens) (UniProt P07477+P07478+P35030); experiment: Inhibition of human trypsin at 100 uM; format: protein assay
[12] = target: T2, Calpain-1 catalytic subunit (Homo sapiens) (UniProt P07384); experiment: Inhibition of human calpain 1 at 100 uM
T2 sequence (whole entry): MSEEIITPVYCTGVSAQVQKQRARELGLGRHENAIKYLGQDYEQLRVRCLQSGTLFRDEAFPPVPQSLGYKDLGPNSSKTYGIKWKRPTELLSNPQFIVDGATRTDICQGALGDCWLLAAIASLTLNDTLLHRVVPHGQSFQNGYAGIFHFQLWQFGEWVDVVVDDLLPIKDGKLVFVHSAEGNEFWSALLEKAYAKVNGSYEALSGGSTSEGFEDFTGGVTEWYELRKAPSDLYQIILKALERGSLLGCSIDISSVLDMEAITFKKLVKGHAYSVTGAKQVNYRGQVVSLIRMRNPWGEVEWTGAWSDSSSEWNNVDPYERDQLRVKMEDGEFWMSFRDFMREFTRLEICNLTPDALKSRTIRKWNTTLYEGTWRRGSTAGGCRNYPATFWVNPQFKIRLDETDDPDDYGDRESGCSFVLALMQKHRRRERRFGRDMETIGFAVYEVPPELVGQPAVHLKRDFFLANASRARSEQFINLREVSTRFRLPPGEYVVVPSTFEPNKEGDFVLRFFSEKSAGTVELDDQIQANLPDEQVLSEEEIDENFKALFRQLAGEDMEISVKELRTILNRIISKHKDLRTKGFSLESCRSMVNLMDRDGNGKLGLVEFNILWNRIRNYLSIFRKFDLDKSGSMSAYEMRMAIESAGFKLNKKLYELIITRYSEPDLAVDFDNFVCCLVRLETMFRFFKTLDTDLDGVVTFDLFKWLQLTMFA

[13] = (§1) Inhibition of TNF-alpha-induced NF-kappaB activation in human HEK293 cells after 3 hrs by luciferase reporter gene assay; format: cell-based; conditions: HEK293, 3 h
In short: (§2)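 NF-κB-luciferase reporter in HEK293 cells (10,000 per well). Cells were pre-incubated with compound for 1 h, then stimulated with 10 ng/ml TNF-α for 3 h with compound still present. IC50 and percentage inhibition were reported as means of at least three independent experiments.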

HEK293 = experiment: as §1; format: cell-based; set-up: concentration or dose not given beside the values; conditions: dose or concentration not given here; in short: as §2
[14] = Cytotoxicity against human Calu6 cells assessed as cellular ATP level after 72 hrs by luminescence-based ATPlite assay; format: cell-based, Calu-6; conditions: read-out: LC50
In short: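 Calu6 cells, 2000 per well, incubated with compound for 72 h. Viability read as cellular ATP by luminescence (ATPlite). Values are means of at least three independent experiments.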

IC50 [1]: 0.015 µM | IC50 [2]: > 20 µM | IC50 [3]: > 20 µM | inhibition [4]: Active | inhibition [5]: Active | inhibition [6]: Active | inhibition (Homo sapiens [7]): Active | inhibition (Homo sapiens [8]): Active | inhibition [9]: Active | inhibition [10]: Active | inhibition [11]: Active | inhibition (Trypsin (Homo sapiens)): Active | inhibition [12]: Active
Structure (SMILES): COc1ccc(CNC(=O)[C@@H](NC(=O)[C@H](Cc2cc(OC)c(OC)c(OC)c2)NC(=O)Cc2cccc(Oc3ccccc3)c2)C(C)C)c(O)c1

Structure (SMILES): COC[C@H](NC(=O)Cc1cccc(OCc2ccccc2)c1)C(=O)N[C@@H](CCc1ccccc1)C(=O)NCc1ccc(C)cc1
IC50 [1]: 0.074 µM | IC50 [13]: 0.34 µM | inhibition (HEK293): 78% | CC50 at 72 h [14]: 0.22 µM | IC50 [2]: > 20 µM | IC50 [3]: > 20 µM | inhibition [4]: Active | inhibition [5]: Active | inhibition [6]: Active | inhibition (Homo sapiens [7]): Active | inhibition (Homo sapiens [8]): Active | inhibition [9]: Active | inhibition [10]: Active | inhibition [11]: Active | inhibition (Trypsin (Homo sapiens)): Active | inhibition [12]: Active

Structure (SMILES): C[C@@H](O)[C@H](NC(=O)c1ccc(OCc2ccccc2)cc1)C(=O)N[C@@H](CCc1ccccc1)C(=O)NCc1ccccc1
IC50 [1]: 0.068 µM | IC50 [13]: 0.71 µM | inhibition (HEK293): 68% | CC50 at 72 h [14]: 1.4 µM | IC50 [2]: > 20 µM | IC50 [3]: > 20 µM | inhibition [4]: Active | inhibition [5]: Active | inhibition [6]: Active | inhibition (Homo sapiens [7]): Active | inhibition (Homo sapiens [8]): Active | inhibition [9]: Active | inhibition [10]: Active | inhibition [11]: Active | inhibition (Trypsin (Homo sapiens)): Active | inhibition [12]: Active

Structure (SMILES): COC[C@H](NC(=O)Cc1cccc(Oc2ccccc2)c1)C(=O)N[C@@H](CCc1ccccc1)C(=O)NCc1ccc(C)cc1
IC50 [1]: 0.55 µM | IC50 [13]: 6.1 µM | inhibition (HEK293): 40% | CC50 at 72 h [14]: > 25 µM | IC50 [2]: > 20 µM | IC50 [3]: > 20 µM | inhibition [4]: Active | inhibition [5]: Active | inhibition [6]: Active | inhibition (Homo sapiens [7]): Active | inhibition (Homo sapiens [8]): Active | inhibition [9]: Active | inhibition [10]: Active | inhibition [11]: Active | inhibition (Trypsin (Homo sapiens)): Active | inhibition [12]: Active

Structure (SMILES): Cc1ccc(CNC(=O)[C@H](CCc2ccccc2)NC(=O)[C@@H](NC(=O)Cc2cccc(Oc3ccccc3)c2)[C@@H](C)O)cc1
IC50 [1]: 0.45 µM | IC50 [13]: 24 µM | inhibition (HEK293): 30% | CC50 at 72 h [14]: 15 µM | IC50 [2]: > 20 µM | IC50 [3]: > 20 µM | inhibition [4]: Active | inhibition [5]: Active | inhibition [6]: Active | inhibition (Homo sapiens [7]): Active | inhibition (Homo sapiens [8]): Active | inhibition [9]: Active | inhibition [10]: Active | inhibition [11]: Active | inhibition (Trypsin (Homo sapiens)): Active | inhibition [12]: Active

Structure (SMILES): Cc1ccc(CNC(=O)[C@H](CCc2ccccc2)NC(=O)[C@H](CCc2ccccc2)NC(=O)[C@H](CCc2ccccc2)NC(=O)c2cnc(C)cn2)cc1
IC50 [1]: 0.016 µM | IC50 [13]: 0.047 µM | inhibition (HEK293): 79% | CC50 at 72 h [14]: 0.14 µM | IC50 [2]: > 20 µM | IC50 [3]: > 20 µM | inhibition [4]: Active | inhibition [5]: Active | inhibition [6]: Active | inhibition (Homo sapiens [7]): Active | inhibition (Homo sapiens [8]): Active | inhibition [9]: Active | inhibition [10]: Active | inhibition [11]: Active | inhibition (Trypsin (Homo sapiens)): Active | inhibition [12]: Active

Structure (SMILES): Cc1ccc(CNC(=O)[C@H](CCc2ccccc2)NC(=O)[C@@H](NC(=O)CCc2ccccc2C)[C@@H](C)O)cc1
IC50 [1]: 0.12 µM | IC50 [13]: 0.69 µM | inhibition (HEK293): 80% | CC50 at 72 h [14]: 2.3 µM | IC50 [2]: > 20 µM | IC50 [3]: > 20 µM | inhibition [4]: Active | inhibition [5]: Active | inhibition [6]: Active | inhibition (Homo sapiens [7]): Active | inhibition (Homo sapiens [8]): Active | inhibition [9]: Active | inhibition [10]: Active | inhibition [11]: Active | inhibition (Trypsin (Homo sapiens)): Active | inhibition [12]: Active

IC50 [2]: > 20 µM | IC50 [3]: > 20 µM | inhibition [4]: Active | inhibition [5]: Active | inhibition [6]: Active | inhibition (Homo sapiens [7]): Active | inhibition (Homo sapiens [8]): Active | inhibition [9]: Active | inhibition [10]: Active | inhibition [11]: Active | inhibition (Trypsin (Homo sapiens)): Active | inhibition [12]: Active
Structure (SMILES): C[C@H](NC(=O)[C@@H](N)Cc1ccc(OCc2ccccc2)cc1)C(=O)N[C@@H](Cc1c[nH]c2ccccc12)C(=O)NCc1ccccc1 (H-Tyr(Bn)-Ala-Trp-NHBn)

Structure (SMILES): Cc1ccsc1CNC(=O)[C@H](CCc1ccccc1)NC(=O)[C@@H](NC(=O)c1ccc(OCc2ccccc2)cc1)[C@@H](C)O
IC50 [13]: 0.028 µM | inhibition (HEK293): 81% | CC50 at 72 h [14]: 0.11 µM | IC50 [2]: > 20 µM | IC50 [3]: > 20 µM | inhibition [4]: Active | inhibition [5]: Active | inhibition [6]: Active | inhibition (Homo sapiens [7]): Active | inhibition (Homo sapiens [8]): Active | inhibition [9]: Active | inhibition [10]: Active | inhibition [11]: Active | inhibition (Trypsin (Homo sapiens)): Active | inhibition [12]: Active

Structure (SMILES): Cc1ccccc1CCC(=O)N[C@H](C(=O)N[C@@H](CCc1ccccc1)C(=O)NCc1ccccc1Cl)[C@@H](C)O
IC50 [13]: 0.33 µM | inhibition (HEK293): 71% | CC50 at 72 h [14]: 2.7 µM | IC50 [2]: > 20 µM | IC50 [3]: > 20 µM | inhibition [4]: Active | inhibition [5]: Active | inhibition [6]: Active | inhibition (Homo sapiens [7]): Active | inhibition (Homo sapiens [8]): Active | inhibition [9]: Active | inhibition [10]: Active | inhibition [11]: Active | inhibition (Trypsin (Homo sapiens)): Active | inhibition [12]: Active

Structure (SMILES): C[C@@H](O)[C@H](NC(=O)c1ccc(OCc2ccccc2)cc1)C(=O)N[C@@H](CCc1ccccc1)C(=O)NCCc1cccs1
IC50 [1]: 3.2 µM | IC50 [13]: > 50 µM | CC50 at 72 h [14]: > 25 µM | IC50 [2]: > 20 µM | IC50 [3]: > 20 µM | inhibition [4]: Active | inhibition [5]: Active | inhibition [6]: Active | inhibition (Homo sapiens [7]): Active | inhibition (Homo sapiens [8]): Active | inhibition [9]: Active | inhibition [10]: Active | inhibition [11]: Active | inhibition (Trypsin (Homo sapiens)): Active | inhibition [12]: Active

Structure (SMILES): CC(NC(=O)[C@H](CCc1ccccc1)NC(=O)[C@@H](NC(=O)c1ccc(OCc2ccccc2)cc1)[C@@H](C)O)c1ccccc1 (stereo partly specified)
IC50 [1]: > 100 µM | IC50 [13]: > 50 µM | CC50 at 72 h [14]: 9 µM | IC50 [2]: > 20 µM | IC50 [3]: > 20 µM | inhibition [4]: Active | inhibition [5]: Active | inhibition [6]: Active | inhibition (Homo sapiens [7]): Active | inhibition (Homo sapiens [8]): Active | inhibition [9]: Active | inhibition [10]: Active | inhibition [11]: Active | inhibition (Trypsin (Homo sapiens)): Active | inhibition [12]: Active
